Activity calls are given as the source filed them. The calls are words filed in the database; no cut-off is given here.
Assays:
[1] = system: Yellow fever virus; test: Antiviral activity against Yellow fever virus 17D infected in African green monkey Vero cells assessed as inhibition of virus induced cytopathic effect by luciferase reporter gene assay; type: functional, cell-based
[2] = system: Syrian golden hamster; test: Toxicity in syrian golden hamster infected with 10^2 CCID50 Yellow fever virus Jimenez assessed as weight change at 32 mg/kg/day, po administered twice daily for 8 days started 4 hrs prior to viral infection relative to control; type: organism-based, Mesocricetus auratus; parameters: route oral; conditions: in vivo
[3] = system: Yellow fever virus; test: Antiviral activity against Yellow fever virus 17D infected in African green monkey Vero cells assessed as time required for inhibition of viral replication at 6400 uM up to 12 hrs post-viral infection; type: functional, cell-based
[4] = system: Yellow fever virus; test: Antiviral activity against 10^2 CCID50 Yellow fever virus Jimenez infected in syrian golden hamster assessed as mean day of death […] at 10 mg/kg/day, po administered twice daily for 8 days started 4 hrs prior to viral infection relative to control; type: functional
[5] = Cytotoxicity against African green monkey Vero cells by luciferase-based cell viability assay; conditions: chlorocebus sabaeus
Procedure, shortened: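 Uninfected Vero cells exposed to compound were assayed for ATP content by luminescence (Cell-Titer Glo) to derive the CC50.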

[6] = system: Yellow fever virus; test: Antiviral activity against Yellow fever virus 17D infected in African green monkey Vero cells assessed as inhibition of virus induced cytopathic effect […] by NR dye uptake assay; type: functional, cell-based
[7] = system: Yellow fever virus; test: Antiviral activity against 10^2 CCID50 Yellow fever virus Jimenez infected in syrian golden hamster assessed as serum ALT level at 32 mg/kg/day, po administered twice daily for 8 days started 4 hrs prior to viral infection; type: functional
[8] = system: Yellow fever virus; test: Antiviral activity against 10^2 CCID50 Yellow fever virus Jimenez infected in syrian golden hamster assessed as serum survival of animal at 32 mg/kg/day, po administered twice daily for 8 days started 4 hrs prior to viral infection; type: functional, organism-based
[9] = Selectivity index, ratio of CC50 for African green monkey vero cells to EC90 for Yellow fever virus 17D; type: toxicity, cell-based; conditions: read-out: Selectivity Index
Procedure, shortened: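 SI was calculated as the CC50 in uninfected Vero cells divided by the EC90 from the YFV 17D virus yield reduction assay in Vero cells.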

[10] = system: Yellow fever virus; test: Antiviral activity against Yellow fever virus 17D infected in African green monkey Vero cells assessed as reduction in virus yield; type: functional
Procedure, shortened: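 Virus yield reduction in Vero cells infected with YFV 17D after compound exposure, with progeny virus titred by CCID50. The EC90 was averaged over separate experiments.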

[11] = system: Yellow fever virus; test: Antiviral activity against 10^2 CCID50 Yellow fever virus Jimenez infected in syrian golden hamster assessed as reduction in viral titer in liver at 32 mg/kg/day administered twice daily for 8 days started 6 days post infection by quantitative RT-PCR analysis; type: functional
[12] = system: Yellow fever virus; test: Antiviral activity against 10^2 CCID50 Yellow fever virus Jimenez infected in syrian golden hamster assessed as mean day of death […] at 32 mg/kg/day, po administered twice daily for 8 days started 4 hrs prior to viral infection relative to control; type: functional
[13] = system: Yellow fever virus; test: Antiviral activity against Yellow fever virus 17D infected in African green monkey Vero cells assessed as inhibition of virus induced cytopathic effect by microscopic analysis; type: functional, cell-based
[14] = system: Syrian golden hamster; test: Toxicity in syrian golden hamster infected with 10^2 CCID50 Yellow fever virus Jimenez assessed as weight change at 400 mg/kg/day, po administered twice daily for 8 days started 5 day post viral infection; type: organism-based, Mesocricetus auratus; parameters: route oral; conditions: in vivo
[15] = system: Syrian golden hamster; test: Toxicity in syrian golden hamster infected with 10^2 CCID50 Yellow fever virus Jimenez assessed as weight change at 200 mg/kg/day, po administered twice daily for 8 days started 4 hrs prior to viral infection relative to control; type: organism-based, Mesocricetus auratus; parameters: route oral; conditions: in vivo
[16] = system: Syrian golden hamster; test: Toxicity in syrian golden hamster infected with 10^2 CCID50 Yellow fever virus assessed as weight change in non surviving animals at 400 mg/kg/day, po BID administered for 8 days started 5 days post viral challenge; type: organism-based, Mesocricetus auratus; parameters: route oral; conditions: in vivo
[17] = system: Syrian golden hamster; test: Toxicity in syrian golden hamster infected with 10^2 CCID50 Yellow fever virus Jimenez assessed as weight change at 400 mg/kg/day, po administered twice daily for 8 days started 4 hrs prior to viral infection relative to control; type: organism-based, Mesocricetus auratus; parameters: route oral; conditions: in vivo
[18] = system: Syrian golden hamster; test: Toxicity in syrian golden hamster infected with 10^2 CCID50 Yellow fever virus assessed as weight change in non surviving animals at 400 mg/kg/day, po BID administered for 8 days started 4 days post viral challenge; type: organism-based, Mesocricetus auratus; parameters: route oral; conditions: in vivo
[19] = system: Syrian golden hamster; test: Toxicity in syrian golden hamster infected with 10^2 CCID50 Yellow fever virus assessed as weight change in surviving animals at 400 mg/kg/day, po BID administered for 8 days started 5 days post viral challenge; type: organism-based, Mesocricetus auratus; parameters: route oral; conditions: in vivo
[20] = system: Syrian golden hamster; test: Toxicity in syrian golden hamster assessed as number of animals alive at 400 mg/kg/day, po BID administered for 8 days; type: organism-based, Mesocricetus auratus; parameters: route oral; conditions: in vivo, 192 h
Procedure, shortened: (§1)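 Uninfected toxicity-control hamsters, three per group, were dosed p.o. in 0.4% carboxymethyl cellulose twice daily, 12 h apart, for 8 days. Deaths were recorded daily. Body weights were taken at 0, 3 and 6 dpi.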

[21] = system: Syrian golden hamster; test: Toxicity in syrian golden hamster infected with 10^2 CCID50 Yellow fever virus Jimenez assessed as weight change at 400 mg/kg/day, po administered twice daily for 8 days started 4 day post viral infection; type: organism-based, Mesocricetus auratus; parameters: route oral; conditions: in vivo
[22] = system: Syrian golden hamster; test: Toxicity in syrian golden hamster infected with 10^2 CCID50 Yellow fever virus Jimenez assessed as weight change at 400 mg/kg/day, po administered twice daily for 8 days started 3 day post viral infection; type: organism-based, Mesocricetus auratus; parameters: route oral; conditions: in vivo
[23] = system: Syrian golden hamster; test: Toxicity in syrian golden hamster infected with 10^2 CCID50 Yellow fever virus Jimenez assessed as weight change at 400 mg/kg/day, po administered twice daily for 8 days started 1 day post viral infection; type: organism-based, Mesocricetus auratus; parameters: route oral; conditions: in vivo
[24] = system: Syrian golden hamster; test: Toxicity in syrian golden hamster infected with 10^2 CCID50 Yellow fever virus assessed as weight change in surviving animals at 400 mg/kg/day, po BID administered for 8 days started 4 days post viral challenge; type: organism-based, Mesocricetus auratus; parameters: route oral; conditions: in vivo
[25] = system: Syrian golden hamster; test: Toxicity in syrian golden hamster infected with 10^2 CCID50 Yellow fever virus Jimenez assessed as weight change at 100 mg/kg/day, po administered twice daily for 8 days started 4 hrs prior to viral infection; type: organism-based, Mesocricetus auratus; parameters: route oral; conditions: in vivo
[26] = system: Syrian golden hamster; test: Toxicity in syrian golden hamster infected with 10^2 CCID50 Yellow fever virus Jimenez assessed as weight change at 400 mg/kg/day, po administered twice daily for 8 days started 2 day post viral infection; type: organism-based, Mesocricetus auratus; parameters: route oral; conditions: in vivo
[27] = system: Syrian golden hamster; test: Toxicity in syrian golden hamster assessed as weight change at 400 mg/kg/day, po BID administered for 8 days; type: organism-based, Mesocricetus auratus; parameters: route oral; conditions: in vivo, 192 h; procedure, shortened: as §1
[28] = system: Yellow fever virus; test: Antiviral activity against 10^2 CCID50 Yellow fever virus Jimenez infected in syrian golden hamster assessed as mean day of death […] at 50 mg/kg/day, po administered twice daily for 8 days started 4 hrs prior to viral infection relative to control; type: functional
[29] = system: Yellow fever virus; test: Antiviral activity against 10^2 CCID50 Yellow fever virus Jimenez infected in syrian golden hamster assessed as serum survival of animal at 50 mg/kg/day, po administered twice daily for 8 days started 4 hrs prior to viral infection; type: functional, organism-based
[30] = system: Syrian golden hamster; test: Toxicity in syrian golden hamster infected with 10^2 CCID50 Yellow fever virus Jimenez assessed as weight change at 10 mg/kg/day, po administered twice daily for 8 days started 4 hrs prior to viral infection relative to control; type: organism-based, Mesocricetus auratus; parameters: route oral; conditions: in vivo
[31] = system: Yellow fever virus; test: Antiviral activity against 10^2 CCID50 Yellow fever virus Jimenez infected in syrian golden hamster assessed as serum ALT level at 10 mg/kg/day, po administered twice daily for 8 days started 4 hrs prior to viral infection; type: functional

NC(=O)c1nccn([C@@H]2O[C@H](CO)[C@@H](O)[C@H]2O)c1=O
EC50 [1]: 2.63 mM | Activity [2]: 0.2 g | Activity [3]: Active | Time [4]: 8 days | CC50 [5]: > 4 mM | EC50 [6]: 1.8 mM | Activity [7]: 154 IU/L | Activity [8]: Active | selectivity ratio [9]: > 3.6 | EC90 [10]: 1.11 mM | Activity [11]: 85 IU/L | Time [12]: >21 days | EC50 [13]: 1.08 mM

NC(=O)c1nc(F)c[nH]c1=O [FAVIPIRAVIR]
CC50 [5]: > 6.37 mM | Activity [14]: -4.5 g | selectivity ratio [9]: > 19 | Activity [15]: 2.2 g | Activity [16]: -7.3 g | Activity [17]: 5.2 g | Activity [18]: -18.5 g | Activity [19]: -2.8 g | Activity [20]: Non-toxic | Activity [21]: -3 g | Activity [22]: -4.1 g | Activity [23]: -0.3 g | Activity [24]: 2.2 g | Activity [25]: -2.9 g | Activity [26]: 0 g | Activity [27]: 5.3 g

NC(=O)c1ncn([C@@H]2O[C@H](CO)[C@@H](O)[C@H]2O)n1 [RIBAVIRIN]
CC50 [5]: > 4.1 mM | Time [28]: >21 days | Activity [29]: Active | selectivity ratio [9]: > 6 | EC90 [10]: 0.69 mM | Activity [30]: 2.4 g | Activity [31]: 103 IU/L | EC50 [13]: 0.028 mM

From ChEMBL document CHEMBL1629577, “Activity of T-705 in a hamster model of yellow fever virus infection in comparison with that of a chemically related compound, T-1106” (Antimicrob Agents Chemother, 2009)
